The values below come from ChEMBL document CHEMBL1955783, “Identification and optimization of small molecule antagonists of vasoactive intestinal peptide receptor-1 (VIPR1)” (Bioorg Med Chem Lett, 2012).

pIC50: −log10 of the molar value. Calls of active or inactive are those of the source. The calls are words filed in the database; no cut-off is given here.

Series [1] deals with T1, Vasoactive intestinal polypeptide receptor 1 (Rattus norvegicus, UniProt P30083).
T1 sequence (P30083 whole entry): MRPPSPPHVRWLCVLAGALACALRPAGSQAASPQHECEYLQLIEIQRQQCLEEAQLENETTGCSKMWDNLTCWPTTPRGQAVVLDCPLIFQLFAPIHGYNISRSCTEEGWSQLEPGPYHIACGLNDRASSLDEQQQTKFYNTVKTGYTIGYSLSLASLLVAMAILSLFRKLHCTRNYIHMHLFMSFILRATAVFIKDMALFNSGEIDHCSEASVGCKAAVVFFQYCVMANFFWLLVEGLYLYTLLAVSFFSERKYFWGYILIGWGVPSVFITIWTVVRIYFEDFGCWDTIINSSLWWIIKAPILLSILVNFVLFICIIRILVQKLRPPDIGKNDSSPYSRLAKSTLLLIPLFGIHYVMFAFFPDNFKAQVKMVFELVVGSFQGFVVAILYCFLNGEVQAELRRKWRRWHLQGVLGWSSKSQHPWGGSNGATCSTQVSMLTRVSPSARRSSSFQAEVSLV
The series can be described thus: Antagonist activity at vasoactive intestinal peptide receptor 1 in rat RKE cells assessed as inhibition of VIP-induced intracellular cAMP accumulation incubated for 15 mins prior to VIP-stimulation measured after 30 mins by HTRF assay.

A further series has as its system Calu-6. The series can be described thus: Cytotoxicity against human Calu6 cells expressing VIPR1 up to 10 uM in presence of 2% serum. The series is classed as functional, cell-based. The procedure, abridged:
(§1)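 Cell proliferation in H727, H1299 and Calu6 lines, chosen for high VIPR1 expression. Medium held 2% serum to limit albumin sequestration. Compounds were tested at concentrations up to 10 µM.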

In series [2] the target is T2, Vasoactive intestinal polypeptide receptor 1 (Rattus norvegicus) (UniProt P30083).
T2 sequence (whole entry): T1 sequence (P30083 whole entry)
Briefly: Displacement of [125I]VIP from vasoactive intestinal peptide receptor 1 in rat RKE cell membrane after 3 hrs by TopCount assay. Format: cell membranes. The procedure, abridged: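 Membranes from RKE-VIPR cells, 5 µg/well final, preincubated 10 min at room temperature with wheat germ agglutinin-coated PVT beads in 50 mM HEPES, 5 mM MgCl2, 1 mM CaCl2, 0.1% BSA. IC50 taken from a four-parameter logistic fit after subtracting nonspecific binding, defined with excess VIP.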

The next series concerns NCI-H1299. The series can be described thus: Cytotoxicity against human NCI-H1299 cells expressing VIPR1 up to 10 uM in presence of 2% serum. The series is classed as functional, cell-based. The gist of the method:
as §1

Series [3] in a line: Plasma protein binding in mouse. The series is classed as ADME, cell-free. To be noted: read-out: PPB (converted).
Series [4] is described as follows: Plasma protein binding in human. To be noted: read-out: PPB (converted). The series is classed as ADME, cell-free.
The next series relates to NCI-H727. Briefly: Cytotoxicity against human NCI-H727 cells expressing VIPR1 up to 10 uM in presence of 2% serum. Format: functional, cell-based. The procedure, abridged:
as §1

For the molecule `CC(C)c1cc(C(C)(C)C)cc(-c2ccc(F)cc2)c1CO`, the pIC50 in series [1] is 6.13. The result with Calu-6, in the series with NCI-H1299 and with NCI-H727 was inactive. Besides, the result in series [2] was Active. In addition, the fraction unbound in series [3] and in series [4] was 0.1 in each case.

For the molecule `CC(C)c1cc(C(C)(C)C)cc(-c2cccc(C#N)c2)c1CO`, the negative-log IC50 (pIC50) in series [1] is less than 4.30. Besides, the outcome in the series on Calu-6, in the series on NCI-H1299 and with NCI-H727 was inactive. The outcome in series [2] was Active.

As to `CC(C)c1cc(C(C)(C)C)cc(-c2ccc(Cl)cc2)c1CO`, the negative logarithm of the IC50 (pIC50) in series [1] is 6.54. Further, the result with Calu-6, in the series on NCI-H1299 and with NCI-H727 was inactive. Besides, the result in series [2] was Active.

For `CC(C)c1cc(C(C)(C)C)cc(-c2cccc(Cl)c2)c1CO`, the pIC50 in series [1] is 7.00. The outcome in the series on Calu-6, in the series with NCI-H1299 and with NCI-H727 was inactive. Also, in series [2], the outcome was Active.

`COc1cccc(-c2cc(C(C)(C)C)cc(C(C)C)c2CO)c1`: the pIC50 in series [1] was 6.70. Further, the outcome in the series on Calu-6, with NCI-H1299 and in the series on NCI-H727 was inactive. Besides, the outcome in series [2] was Active.

Consider `CC(C)c1cc(C(C)(C)C)cc(-c2cccc(N(C)C)c2)c1CO`, for which, in series [1], the pIC50 is 6.51. Moreover, the result in the series with Calu-6, in the series with NCI-H1299 and in the series with NCI-H727 was inactive. Also, the result in series [2] was Active.

Turning to `Cc1cccc(-c2cc(C(C)(C)C)cc(C(C)C)c2CO)c1`, the negative logarithm of the IC50 (pIC50) in series [1] was 6.62. Further, the outcome with Calu-6, in the series with NCI-H1299 and in the series on NCI-H727 was inactive. The outcome in series [2] was Active.

As to `CC(C)c1cc(C(C)(C)C)cc(-c2ccccc2-c2ccccc2)c1CO`, the pIC50 in series [1] was 5.49. The outcome with Calu-6, in the series with NCI-H1299 and with NCI-H727 was inactive. Further, the outcome in series [2] was Active.

Consider `Cc1ccc(-c2cc(C(C)(C)C)cc(C(C)C)c2CO)cc1C`, for which, in series [1], the negative-log IC50 (pIC50) was 7.09. The result with Calu-6, in the series on NCI-H1299 and in the series with NCI-H727 was inactive. Also, the outcome in series [2] was Active.

Regarding `Cc1ccc(-c2cc(C(C)(C)C)cc(C(C)C)c2CO)cc1`, the negative logarithm of the IC50 (pIC50) in series [1] is 6.52. The outcome in the series with Calu-6, with NCI-H1299 and in the series with NCI-H727 was inactive. Further, the result in series [2] was Active.

Regarding `COc1ccc(-c2cc(C(C)(C)C)cc(C(C)C)c2CO)cc1`, the pIC50 in series [1] is 5.89. In addition, the outcome in the series with Calu-6, with NCI-H1299 and in the series with NCI-H727 was inactive. In addition, the outcome in series [2] was Active.
